From ChEMBL document CHEMBL1145465, “PhoU is a persistence switch involved in persister formation and tolerance to multiple antibiotics and stresses in Escherichia coli” (2007)
≈ marks a conversion by molar mass, not a printed value. Calls of active or inactive are those of the source. The calls are words filed in the database; no cut-off is given here.

Experiments:
Escherichia coli [1] = experiment: Antibacterial activity against Escherichia coli K12 containing PhoU mutant assessed as bacterial killing log phase at 3 ug/ml after 6 days; format: functional
Escherichia coli [2] = experiment: Antibacterial activity against Escherichia coli K12 PhoU wild type W3110 assessed as cell count in stationary phase at 2 mg/ml after 6 days
Escherichia coli [3] = experiment: Antibacterial activity against Escherichia coli K12 containing PhoU mutant assessed as bacterial killing stationary phase at 2 mg/ml after 6 days
Escherichia coli [4] = experiment: Antibacterial activity against Escherichia coli K12 PhoU wild type W3110 assessed as cell count in log phase at […] after 6 days; format: functional, organism-based
Escherichia coli [5] = experiment: Antibacterial activity against Escherichia coli K12 mutant JHU313 at 50 ug/ml after 48 hrs by disc diffusion method; format: functional
Procedure, shortened: (§1)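 Kirby-Bauer disc assay: log-phase LB culture was spread on LB agar for confluent growth. 7-mm nitrocellulose discs were soaked in antibiotic at the listed concentration and placed on the agar. After 48 h at 37°C, the diameter of the inhibition zone was measured in mm.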

Escherichia coli [6] = experiment: Antibacterial activity against Escherichia coli K12 mutant JHU313 at 25 ug/ml after 48 hrs by disc diffusion method; format: functional; procedure, shortened: as §1
Escherichia coli [7] = experiment: Antibacterial activity against Escherichia coli K12 mutant JHU313 at 12.5 ug/ml after 48 hrs by disc diffusion method; format: functional; procedure, shortened: as §1
Escherichia coli [8] = experiment: Antibacterial activity against Escherichia coli K12 PhoU wild type W3110 at 12.5 ug/ml after 48 hrs by disc diffusion method; format: functional
Procedure, shortened: (§2)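 Kirby-Bauer disc assay. Log-phase LB broth culture (10⁸ bacteria) was spread on LB agar for confluent growth. 7 mm nitrocellulose discs soaked in antibiotic solution at the listed concentration were placed on the agar. Inhibition zone diameter (mm) was measured after 48 h at 37°C.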

Escherichia coli [9] = experiment: Antibacterial activity against Escherichia coli K12 mutant JHU313 containing plasmid PhoU at 25 ug/ml after 48 hrs by disc diffusion method; format: functional; procedure, shortened: as §1
Escherichia coli [10] = experiment: Antibacterial activity against Escherichia coli K12 mutant JHU313 containing plasmid PhoU at 50 ug/ml after 48 hrs by disc diffusion method; format: functional; procedure, shortened: as §1
Escherichia coli [11] = experiment: Antibacterial activity against Escherichia coli K12 mutant JHU313 containing plasmid vector at 25 ug/ml after 48 hrs by disc diffusion method; format: functional
Procedure, shortened: (§3)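 Kirby-Bauer paper-disc assay: log-phase E. coli (10⁸ bacteria) grown in LB broth, spread on LB agar for confluent growth; 7 mm nitrocellulose discs soaked with antibiotic solution at the listed concentration (μg/ml) placed on surface; incubated 37°C for 48 h; diameter of growth-inhibition zone measured in mm. Strain is the phoU transposon mutant transformed by electroporation with empty vector control.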

Escherichia coli [12] = experiment: Antibacterial activity against Escherichia coli K12 PhoU wild type W3110 at 25 ug/ml after 48 hrs by disc diffusion method; format: functional; procedure, shortened: as §2
Escherichia coli [13] = experiment: Antibacterial activity against Escherichia coli K12 mutant JHU313 containing plasmid vector at 50 ug/ml after 48 hrs by disc diffusion method; format: functional; procedure, shortened: as §3
Escherichia coli [14] = experiment: Antibacterial activity against Escherichia coli K12 PhoU wild type W3110 at 50 ug/ml after 48 hrs by disc diffusion method; format: functional; procedure, shortened: as §2
Escherichia coli [15] = experiment: Antibacterial activity against Escherichia coli K12 mutant JHU313 containing plasmid vector at 12.5 ug/ml after 48 hrs by disc diffusion method; format: functional; procedure, shortened: as §1
Escherichia coli [16] = experiment: Antibacterial activity against Escherichia coli K12 mutant JHU313 containing plasmid PhoU at 12.5 ug/ml after 48 hrs by disc diffusion method; format: functional; procedure, shortened: as §1
Escherichia coli [17] = experiment: Antibacterial activity against Escherichia coli K12 mutant JHU313 containing plasmid vector at 0.5 ug/ml after 48 hrs by disc diffusion method; format: functional; procedure, shortened: as §1
Escherichia coli [18] = experiment: Antibacterial activity against Escherichia coli K12 PhoU wild type W3110 at 0.5 ug/ml after 48 hrs by disc diffusion method; format: functional
Procedure, shortened: (§4)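 Kirby-Bauer disc assay. Log-phase LB culture (10⁸ bacteria) was spread for confluent growth on LB agar. 7 mm nitrocellulose discs soaked in antibiotic at the listed concentrations were laid on the agar. Inhibition zone diameter (mm) was measured after 48 h at 37°C.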

Escherichia coli [19] = experiment: Antibacterial activity against Escherichia coli K12 mutant JHU313 containing plasmid PhoU at 0.5 ug/ml after 48 hrs by disc diffusion method; format: functional; procedure, shortened: as §1
Escherichia coli [20] = experiment: Antibacterial activity against Escherichia coli K12 mutant JHU313 at 0.5 ug/ml after 48 hrs by disc diffusion method; format: functional; procedure, shortened: as §1
Escherichia coli [21] = experiment: Antibacterial activity against Escherichia coli K12 mutant JHU313 containing plasmid PhoU at 2 ug/ml after 48 hrs by disc diffusion method; format: functional; procedure, shortened: as §1
Escherichia coli [22] = experiment: Antibacterial activity against Escherichia coli K12 mutant JHU313 after 16 hrs by serial dilution method; format: functional; conditions: K12, 16 h
Procedure, shortened: (§5)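 Twofold serial antibiotic dilutions in LB broth were seeded with 10⁶–10⁷ bacteria/ml from log-phase culture and incubated 16 h at 37°C. MIC was taken as the lowest concentration with no visible growth. MBC was taken as the concentration giving a 100-fold CFU drop from the inoculum.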

Escherichia coli [23] = experiment: Antibacterial activity against Escherichia coli K12 mutant JHU313 containing plasmid vector at 2 ug/ml after 48 hrs by disc diffusion method; format: functional; procedure, shortened: as §1
Escherichia coli [24] = test system: Escherichia coli
Escherichia coli [25] = experiment: Antibacterial activity against Escherichia coli K12 mutant JHU313 containing plasmid PhoU after 16 hrs by serial dilution method; format: functional; conditions: K12, 16 h; procedure, shortened: as §5
Escherichia coli [26] = experiment: Antibacterial activity against Escherichia coli K12 PhoU wild type W3110 at 1 ug/ml after 48 hrs by disc diffusion method
Escherichia coli [27] = experiment: Antibacterial activity against Escherichia coli K12 PhoU wild type W3110 after 16 hrs by serial dilution method; format: functional; conditions: K12, 16 h
Procedure, shortened: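 Serial twofold antibiotic dilutions in LB broth; log-phase inoculum 10⁶ to 10⁷ bacteria/ml; 16 h at 37°C. MIC was the lowest concentration with no visible growth. MBC was the concentration giving a 100-fold CFU drop below the seeded inoculum.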

Escherichia coli [28] = test system: Escherichia coli; remark: listed apart in the source
Escherichia coli [29] = test system: Escherichia coli; remark: listed apart in the source
Escherichia coli [30] = experiment: Antibacterial activity against Escherichia coli K12 mutant JHU313 at 2 ug/ml after 48 hrs by disc diffusion method; format: functional; procedure, shortened: as §1
Escherichia coli [31] = experiment: Antibacterial activity against Escherichia coli K12 mutant JHU313 containing plasmid vector after 16 hrs by serial dilution method; format: functional; conditions: K12, 16 h; procedure, shortened: as §5
Escherichia coli [32] = experiment: Antibacterial activity against Escherichia coli K12 PhoU wild type W3110 at 2 ug/ml after 48 hrs by disc diffusion method; format: functional; procedure, shortened: as §4

In the case of `NC(=O)c1cnccn1` [PYRAZINAMIDE], the CFU (Escherichia coli [1]) is reported as 1 10^6/ml, the CFU (Escherichia coli [2]) is reported as 6.7 10^6/ml and the Activity (Escherichia coli [3]) is reported as “Active”. The Activity (Escherichia coli [4]) was “Active”.

Molecule `CN(C)[C@@H]1C(O)=C(C(N)=O)C(=O)[C@@]2(O)C(O)=C3C(=O)c4c(O)cccc4[C@@](C)(O)[C@H]3C[C@@H]12` [TETRACYCLINE] has an inhibition zone (IZ) (Escherichia coli [5]) of 32 mm, an inhibition zone (IZ) (Escherichia coli [6]) of 32 mm and an inhibition zone (IZ) (Escherichia coli [7]) of 26 mm. It also gave an inhibition zone (IZ) (Escherichia coli [8]) of 22 mm, an inhibition zone (IZ) (Escherichia coli [9]) of 32 mm and an inhibition zone (IZ) (Escherichia coli [10]) of 32 mm. The inhibition zone (IZ) (Escherichia coli [11]) was 34 mm, the inhibition zone (IZ) (Escherichia coli [12]) was 23 mm and the inhibition zone (IZ) (Escherichia coli [13]) was 34 mm. It also gave an inhibition zone (IZ) (Escherichia coli [14]) of 23 mm, an inhibition zone (IZ) (Escherichia coli [15]) of 34 mm and an inhibition zone (IZ) (Escherichia coli [16]) of 30 mm.

Molecule `COc1cc(Cc2cnc(N)nc2N)cc(OC)c1OC` [TRIMETHOPRIM] has an inhibition zone (IZ) (Escherichia coli [17]) of 36 mm, an inhibition zone (IZ) (Escherichia coli [18]) of 24 mm and an inhibition zone (IZ) (Escherichia coli [19]) of 32 mm. It also gave an inhibition zone (IZ) (Escherichia coli [20]) of 31 mm, an inhibition zone (IZ) (Escherichia coli [21]) of 36 mm and an MBC (Escherichia coli [22]) of 1 µg/mL (≈ 3.44 µM). It also gave an MIC (Escherichia coli [22]) of 0.25 µg/mL (≈ 0.861 µM), an inhibition zone (IZ) (Escherichia coli [23]) of 44 mm and an IZ (Escherichia coli [24]) of 40 mm. For the same molecule, the MBC (Escherichia coli [25]) was 4 µg/mL (≈ 13.8 µM), the MIC (Escherichia coli [25]) was 2 µg/mL (≈ 6.89 µM) and the IZ (Escherichia coli [26]) was 26 mm. The MBC (Escherichia coli [27]) was 8 µg/mL (≈ 27.6 µM), the MIC (Escherichia coli [27]) was 2 µg/mL (≈ 6.89 µM) and the IZ (Escherichia coli [28]) was 38 mm. The IZ (Escherichia coli [29]) was 33 mm, the inhibition zone (IZ) (Escherichia coli [30]) was 42 mm and the MBC (Escherichia coli [31]) was 1 µg/mL (≈ 3.44 µM). For the same molecule, the MIC (Escherichia coli [31]) was 0.5 µg/mL (≈ 1.72 µM) and the inhibition zone (IZ) (Escherichia coli [32]) was 30 mm.
